Hits are enriched below; roughly 2% of the tested compounds scored in any of these assays.
HTRA1 inh = inhibitors of human serine peptidase HTRA1. AID 504803. inhibition, % at 5.96 µM. hit rate 0.5% among 340,000. recombinant HTRA1, FP-rhodamine activity-based probe, fluorescence polarization; in the data active = inhibition above about 36%;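 note: 0% = enzyme with DMSO and 100% = wells lacking enzyme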
TDP2 absorb = TDP2 (human) inhibition, absorbance primary screen; O95551; recombinant TDP2, T5PNP hydrolysis, p-nitrophenol absorbance 415 nm; inhibition, % at 12.8 µM; hit rate 0.34% among 370,000; AID 720702;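 active = inhibition above the mean of all tested compounds plus 3 SD, set per campaign, cut at about 25% in these data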;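 note: 0% = DMSO with enzyme and 100% = buffer with substrate but no TDP2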
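System: recombinant human TDP2 / Amount: 120 nM TDP2 per well / Also added: 5 mM T5PNP chromogenic substrate / Doses: 12.8 µM single point, 1% DMSO / Incubation: 2 h at 37 °C / Detection: p-Nitrophenol epi absorbance / Evaluation: % inhibition relative to enzyme-containing and enzyme-free wells / Repeats: singlicate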
TCR CD3 inh = inhibitors of human TCR-CD3 interaction | TAMRA-labeled TCR probe fluorescence, biochemical | inhibition, % at 9.4 µM | hit rate 0.37% among 360,000 | AID 651800; in the data active = inhibition above about 19%;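 note: recombinant mutant TCR 2C K166C tagged with TAMRA read by polarization; 0% = receptor in buffer alone and 100% = receptor with positive control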
SIAE inh = blocks human sialic acid acetylesterase; hit rate 0.69% among 370,000; AID 1053197; inhibition, % at 9.66 µM; Q9HAT2; SIAE FP-Rh probe binding, fluorescence polarization;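 active = inhibition above a cutoff: mean of compounds within the control limits plus 3 SD of those, cut at about 17% in these data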;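 note: 0% = plate median of compound wells and 100% = probe without SIAE protein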
PAD4 FP inh = inhibitors of human PAD4; recombinant PAD4, RCA probe fluorescence polarization; inhibition, % at 6.36 µM; hit rate 0.41% among 330,000;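 active = percent inhibition above a cutoff equal to the mean of all tested compounds plus 3 SD, cut at about 15% in these data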;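 note: 0% = PAD4 with RCA probe and DMSO and 100% = probe without PAD4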
Target sequence (Q9UM07 whole entry, looked up): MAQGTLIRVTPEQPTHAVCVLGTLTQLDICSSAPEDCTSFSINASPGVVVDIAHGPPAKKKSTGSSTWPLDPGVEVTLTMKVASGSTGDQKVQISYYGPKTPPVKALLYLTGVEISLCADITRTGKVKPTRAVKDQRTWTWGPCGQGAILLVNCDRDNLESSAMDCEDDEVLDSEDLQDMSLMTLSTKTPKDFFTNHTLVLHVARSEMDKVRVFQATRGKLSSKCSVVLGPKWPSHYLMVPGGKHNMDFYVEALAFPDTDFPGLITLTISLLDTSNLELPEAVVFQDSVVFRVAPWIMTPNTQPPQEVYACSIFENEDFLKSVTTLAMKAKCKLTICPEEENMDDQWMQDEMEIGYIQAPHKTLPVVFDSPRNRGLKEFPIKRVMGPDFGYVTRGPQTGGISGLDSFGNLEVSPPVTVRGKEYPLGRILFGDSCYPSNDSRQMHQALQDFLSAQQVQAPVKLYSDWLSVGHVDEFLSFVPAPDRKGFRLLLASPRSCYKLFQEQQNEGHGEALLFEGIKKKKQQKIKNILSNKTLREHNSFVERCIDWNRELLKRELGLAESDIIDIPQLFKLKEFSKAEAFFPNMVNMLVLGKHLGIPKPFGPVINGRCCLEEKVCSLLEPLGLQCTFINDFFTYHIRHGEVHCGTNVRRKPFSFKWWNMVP
ABHD4 inh = inhibits mouse alpha/beta hydrolase domain 4; Q8VD66; purified mABHD4, FP-Rh probe fluorescence polarization; inhibition, % at 8.92 µM; hit rate 0.54% among 370,000; AID 720543;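 active = inhibition exceeding the mean over every tested compound plus 3 SD, cut at about 30% in these data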;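 note: 0% = plate median of compound wells and 100% = S159A mutant with DMSO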
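system = mouse ABHD4 enzyme, wild type | medium = HEPES pH 7.0, NaCl, Pluronic buffer | also added = FP-Rh probe | incubation = Enzyme–compound pre-incubation 45 min, then probe 60 min, both 25 °C | technique = fluorescence polarization, excitation 525 nm, emission 598 nm, BODIPY TMR filters | controls = S159A mutant high control, sample median low control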
PAD4 FP conf = confirmation of human PAD4 inhibitors | shares compounds with PAD4 FP inh | recombinant PAD4, RCA probe fluorescence polarization | inhibition, % at 6.36 µM | hit rate 28% among 1,200 | AID 488796;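 active = mean inhibition across replicates above the hit cutoff set by the earlier primary screen, cut at about 15% in these data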;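 note: inhibitors block active-site labeling by the probe so polarization falls; 0% = PAD4 with probe and DMSO and 100% = probe without PAD4 enzyme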
Active calls of the source: *.

COc1ccc(-c2ncn(CCC#N)c2[N+](=O)[O-])cc1 was read as HTRA1 inh 7, TDP2 absorb 11, TCR CD3 inh -6, SIAE inh 8, PAD4 FP inh -4 and ABHD4 inh 0.
Cc1ccc(C2=NN=C(NC(=O)CSc3nnc4c5ccccc5n(C)c4n3)SC2)cc1 was read as HTRA1 inh 10, PAD4 FP inh 23* and PAD4 FP conf 37*.
Oc1c(Br)cc(C=Nc2ccc3nc(-c4ccccc4)[nH]c3c2)c(O)c1Br was read as TDP2 absorb 3, TCR CD3 inh 16, SIAE inh 18*, PAD4 FP inh 37*, ABHD4 inh 31* and PAD4 FP conf 10.
`CC(C)(C)N=Cc1c(O)ccc2oc3c(c12)CCCC3` gave HTRA1 inh 10, TDP2 absorb -2, TCR CD3 inh -2, SIAE inh 12, PAD4 FP inh -2 and ABHD4 inh 7.
CCOc1ccc(N(C(=O)c2ccc3c(c2)OCO3)C2C=CS(=O)(=O)C2)cc1 (centres undefined) was read as HTRA1 inh -3, TDP2 absorb 16, TCR CD3 inh 8, SIAE inh 10, PAD4 FP inh 2 and ABHD4 inh -8.
COC(=O)C1CC(O)CN1S(=O)(=O)c1cccs1 (centres undefined) was read as HTRA1 inh 4, TDP2 absorb 12, TCR CD3 inh 1, SIAE inh 2, PAD4 FP inh 0 and ABHD4 inh 8.
For COc1ccc2c(=O)c3c(=O)n(CCc4ccccc4)c(C(C)C)nc3oc2c1 the results were HTRA1 inh -2, TDP2 absorb -10, TCR CD3 inh 5, SIAE inh 4, PAD4 FP inh -4 and ABHD4 inh -3.
`CCOC(=O)C(Nc1ccc2ccccc2c1)C(=O)OCC` gave HTRA1 inh 4, TDP2 absorb 6, TCR CD3 inh -2, SIAE inh 6, PAD4 FP inh 21*, ABHD4 inh 11 and PAD4 FP conf -1.
For N#CCCN(C(=O)Cn1nc(C(=O)O)c2ccccc2c1=O)c1ccccc1 the results were HTRA1 inh 6, TDP2 absorb 4, TCR CD3 inh 12, SIAE inh 6, PAD4 FP inh 103*, ABHD4 inh 2 and PAD4 FP conf 0.
`O=C(O)CSc1c2ccccc2cc2ccccc12` gave HTRA1 inh -5, TDP2 absorb 19, TCR CD3 inh 0, SIAE inh 3, PAD4 FP inh 23*, ABHD4 inh 22 and PAD4 FP conf 20*.
COc1ccc(C(NC(=O)c2cccnc2)c2cc(Cl)c3cccnc3c2O)cc1OC (centres undefined) was read as HTRA1 inh 45*, TDP2 absorb -1, TCR CD3 inh 2, SIAE inh 10, PAD4 FP inh -7 and ABHD4 inh 7.
Screening COc1cccc(C2C(C#N)=C(N)OC(C(C)(C)C)=C2C#N)c1 (centres undefined) returned HTRA1 inh -4, TDP2 absorb 2, TCR CD3 inh 8, SIAE inh 2, PAD4 FP inh -5 and ABHD4 inh 0.
CCOc1ccc(N=C/C=C/c2ccccc2)c(O)c1 was read as HTRA1 inh 35, TDP2 absorb 6, TCR CD3 inh 6, SIAE inh 10, PAD4 FP inh 26*, ABHD4 inh 29 and PAD4 FP conf -2.
Screening CCn1c(=NC(=O)CSC(C)=O)sc2cc(F)ccc21 returned HTRA1 inh 2, TDP2 absorb 17, TCR CD3 inh -2, SIAE inh 2, PAD4 FP inh 16*, ABHD4 inh 1 and PAD4 FP conf 4.
`CC1C(=O)Nc2ccc(S(=O)(=O)NCCc3ccc(Cl)cc3)cc2NC1=O` (centres undefined) gave HTRA1 inh -3, TDP2 absorb -4, TCR CD3 inh -7, SIAE inh -8, PAD4 FP inh 4 and ABHD4 inh -10.
For CN(C(=O)c1ccc(NC(=O)Cc2cccc([N+](=O)[O-])c2)cc1)C1CCCC1 the results were HTRA1 inh -8, TDP2 absorb -5, TCR CD3 inh 4, SIAE inh 5, PAD4 FP inh -2 and ABHD4 inh 2.
Screening CC[N+](C)(CC)CC(=O)OCC1C(C)C=C(C)CC1C (centres undefined) returned HTRA1 inh 1, TDP2 absorb -10, TCR CD3 inh -6, SIAE inh -6, PAD4 FP inh -3 and ABHD4 inh -11.
`CCOC(=O)C1CCN(c2c(NCCN(CC)c3ccccc3)c(=O)c2=O)CC1` gave HTRA1 inh 11, TDP2 absorb 4, TCR CD3 inh -6, SIAE inh 0, PAD4 FP inh 3 and ABHD4 inh 2.
Screening COc1ccccc1[C@@H]1C(c2cccc(C)c2)=NN(c2ccc(Br)cc2)[C@H]1C(=O)N1CCOC1=O returned HTRA1 inh -6, TDP2 absorb -1, TCR CD3 inh -3, SIAE inh -7, PAD4 FP inh 7 and ABHD4 inh 7.
For CCn1c2ccccc2c2cc(/C(C)=N/O)ccc21 the results were HTRA1 inh -18, TDP2 absorb 6, TCR CD3 inh 3, SIAE inh -2, PAD4 FP inh 16*, ABHD4 inh -11 and PAD4 FP conf 0.
O=C(NCc1ccccn1)Nc1ccccc1C(F)(F)F was read as HTRA1 inh -3, TDP2 absorb 0, TCR CD3 inh 6, SIAE inh -4, PAD4 FP inh 35*, ABHD4 inh 2 and PAD4 FP conf 6.
`Cc1ccccc1N1CCN(C(=S)c2ccc([N+](=O)[O-])cc2)CC1` gave HTRA1 inh -3, TDP2 absorb -2, TCR CD3 inh 2, SIAE inh 2, PAD4 FP inh 20*, ABHD4 inh 2 and PAD4 FP conf 2.
O=C(CSCc1ccccc1Cl)NCCSc1ccccn1 was read as HTRA1 inh -6, TDP2 absorb 1, TCR CD3 inh 1, SIAE inh 3, PAD4 FP inh 16*, ABHD4 inh -1 and PAD4 FP conf 1.
Screening CCCCCCCCOc1ccc(C2OC34CCCCC3C(C#N)(C#N)C2(C#N)C(=N)O4)cc1 (centres undefined) returned HTRA1 inh 22, PAD4 FP inh 16* and PAD4 FP conf 9.
For Cc1ccc(OCCCCN2CCCCC2)cc1 the results were HTRA1 inh 4, TDP2 absorb -11, TCR CD3 inh 2, SIAE inh -3 and ABHD4 inh 5.
COC(=O)CCC(=O)OC1(C)C(=O)C=C2C=C(C3CC3)N(CCCOC(C)C)C=C2C1=O (centres undefined) was read as HTRA1 inh 2, PAD4 FP inh 30* and PAD4 FP conf -7.
